Measured values reported in ChEMBL document CHEMBL1671798, “A competition assay to identify amyloidogenesis inhibitors by monitoring the fluorescence emitted by the covalent attachment of a stilbene derivative to transthyretin” (Bioorg Med Chem, 2011).

Tests used:
[1] = molecular target: Transthyretin (Homo sapiens) (UniProt P02766); assay: Inhibition of wild type-TTR expressed in Escherichia coli assessed as amyloid fibril formation at pH 4.4 at 7. 2 uM after 72 hrs by acid-mediated aggregation assay relative to control; parameters: scale not given: the % may be the effect or the level left
[2] = molecular target: Transthyretin (Homo sapiens) (UniProt P02766); assay: Displacement of 4-fluorophenyl 3-(4-hydroxy-3,5-dimethylstyryl)benzoate from recombinant TTR assessed as fluorescence at 37 degC after 3 hrs; parameters: concentration or dose not given beside the values
How it was run: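 Recombinant WT-TTR from E. coli at 3.6 µM in 10 mM sodium phosphate, 100 mM KCl, 1 mM EDTA, pH 7.0. Test compound (7.2 µM final, added from DMSO) was preincubated 4 h at 25 °C with slow vortexing. S1 (7.2 µM final) was then added. Fluorescence (ex 328/em 384 nm) was read every 10 min for 8 h at 37 °C. The 3 h value is given as % competition fluorescence.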

[3] = molecular target: Transthyretin (Homo sapiens) (UniProt P02766); assay: Displacement of S-phenyl 3-(4-hydroxy-3,5-dimethylstyryl)benzothioate from human TTR assessed as fluorescence at 37 degC after 3 hrs; parameters: concentration or dose not given beside the values
How it was run: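 Commercial human serum with endogenous TTR (about 7.5 µM, as measured). Test compound (15 µM final) and S2 (5 µM final) were both added from DMSO stocks. Conjugate fluorescence was read every 10 min over 8 h on a plate reader. The 3 h value is given as % competition fluorescence.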

Q: `O=C(Nc1ccccc1)Nc1cc(Br)c(O)c(Br)c1` was tested. Which Activity [1] did it give?
A: Its Activity is 9%.

Q: And the Activity [2]?
A: Its Activity is 82%.

Q: And the Activity [3]?
A: Its Activity is 100%.

Q: For `COc1ccccc1/C=C/c1cc(Br)c(O)c(Br)c1`, which Activity [1] is on record?
A: Its Activity is 0%.

Q: What about the Activity [2] of the same molecule?
A: Its Activity is -6%.

Q: What about the Activity [3] of the same molecule?
A: Its Activity is 0%.

Q: Which results are given for `COc1c(Br)cc(C(=O)Nc2cc(Br)c(O)c(Br)c2)cc1Br`?
A: Activity [1]: 10%; Activity [2]: 4%; Activity [3]: 44%

Q: Which Activity [2] does the source give for `Brc1cc(Br)cc(Nc2ccccc2)c1` here?
A: The Activity was 76%.

Q: And the Activity [3]?
A: The Activity was 100%.

Q: For `Cc1ccc(Cl)c(Nc2ccccc2C(=O)O)c1Cl`, which Activity [1] is on record?
A: Its Activity is 3%.

Q: What about the Activity [2] of the same molecule?
A: The Activity was 62%.

Q: And the Activity [3]?
A: The Activity was 85%.

Q: Which results are given for `O=C(Nc1cc(Br)c(O)c(Br)c1)c1cccc(Br)c1`?
A: Activity [1]: 8%; Activity [2]: 13%; Activity [3]: 28%

Q: For `Oc1c(Br)cc(CCc2cccc(C(F)(F)F)c2)cc1Br`, which Activity [1] is on record?
A: Its Activity is 1%.

Q: And the Activity [2]?
A: Its Activity is -6%.

Q: What about the Activity [3] of the same molecule?
A: Its Activity is 3%.

Q: How did the Activity [1] turn out when `CC(C(=O)O)c1ccc(-c2ccccc2)c(F)c1` (stereo unspecified) was run?
A: Its Activity is 29%.

Q: What about the Activity [2] of the same molecule?
A: Its Activity is 93%.

Q: And the Activity [3]?
A: The Activity was 96%.

Q: With `O=C(Nc1cc(Br)c(O)c(Br)c1)c1cccc(O)c1` as the molecule, how does the Activity [1] read?
A: Its Activity is 9%.

Q: What about the Activity [2] of the same molecule?
A: Its Activity is 26%.

Q: And the Activity [3]?
A: The Activity was 18%.

Q: What does the source list for `Oc1c(Br)cc(CCc2ccc(OC(F)F)cc2)cc1Br`?
A: Activity [1]: 1%; Activity [2]: -3%; Activity [3]: 42%

Q: For `O=C(Nc1cc(Br)c(O)c(Br)c1)c1ccccc1O`, which Activity [1] is on record?
A: Its Activity is 2%.

Q: What about the Activity [2] of the same molecule?
A: The Activity was 2%.

Q: What about the Activity [3] of the same molecule?
A: The Activity was 29%.

Q: Which results are given for `Cc1cc(Oc2ccccc2)cc(C)c1O`?
A: Activity [2]: 76%; Activity [3]: 81%

Q: How did the Activity [1] turn out when `O=C(O)c1ccc(C(=O)Nc2cc(Br)c(O)c(Br)c2)cc1` was run?
A: The Activity was 11%.

Q: And the Activity [2]?
A: The Activity was 57%.

Q: What about the Activity [3] of the same molecule?
A: Its Activity is 45%.

Q: With `Cc1cccc(CCc2cc(Br)c(O)c(Br)c2)c1` as the molecule, how does the Activity [1] read?
A: Its Activity is 3%.

Q: What about the Activity [2] of the same molecule?
A: The Activity was -7%.

Q: What about the Activity [3] of the same molecule?
A: The Activity was 2%.

Q: Which results are given for `O=C(O)Cc1ccccc1Nc1c(Cl)cccc1Cl`?
A: Activity [1]: 17%; Activity [2]: 85%; Activity [3]: 99%

Q: For `COc1cc(CCc2cc(Br)c(O)c(Br)c2)cc(OC)c1`, which Activity [1] is on record?
A: Its Activity is 1%.

Q: What about the Activity [2] of the same molecule?
A: Its Activity is 3%.

Q: What about the Activity [3] of the same molecule?
A: Its Activity is 30%.

Q: Which Activity [1] does the source give for `O=C(Nc1cc(Br)c(O)c(Br)c1)c1cc(F)cc(F)c1` here?
A: Its Activity is 10%.

Q: And the Activity [2]?
A: The Activity was 12%.

Q: What about the Activity [3] of the same molecule?
A: Its Activity is 35%.

Q: Which Activity [1] does the source give for `COc1c(Cl)cc(C(=O)Nc2cc(Br)c(O)c(Br)c2)cc1Cl` here?
A: Its Activity is 9%.

Q: And the Activity [2]?
A: Its Activity is 4%.

Q: And the Activity [3]?
A: The Activity was 26%.

Q: How did the Activity [2] turn out when `O=C(Nc1ccccc1)c1cc(Br)c(O)c(Br)c1` was run?
A: Its Activity is 42%.

Q: What about the Activity [3] of the same molecule?
A: Its Activity is 61%.

Q: How did the Activity [1] turn out when `O=C(O)c1ccccc1Nc1cccc(C(F)(F)F)c1` was run?
A: Its Activity is 2%.

Q: What about the Activity [2] of the same molecule?
A: The Activity was 44%.

Q: And the Activity [3]?
A: The Activity was 97%.

Q: Which results are given for `O=C(Nc1cc(Br)c(O)c(Br)c1)c1cccc(Cl)c1`?
A: Activity [1]: 8%; Activity [2]: 13%; Activity [3]: 28%

Q: For `O=C(O)c1cccc(C(=O)Nc2cc(Br)c(O)c(Br)c2)c1`, which Activity [1] is on record?
A: Its Activity is 11%.

Q: What about the Activity [2] of the same molecule?
A: Its Activity is 77%.

Q: And the Activity [3]?
A: Its Activity is 85%.

Q: With `Oc1c(Br)cc(/C=C/c2ccc(Br)cc2)cc1Br` as the molecule, how does the Activity [1] read?
A: The Activity was 2%.

Q: What about the Activity [2] of the same molecule?
A: Its Activity is -6%.

Q: What about the Activity [3] of the same molecule?
A: Its Activity is 2%.

Q: With `Cc1cccc(Nc2ccccc2C(=O)O)c1C` as the molecule, how does the Activity [1] read?
A: The Activity was 7%.

Q: And the Activity [2]?
A: The Activity was 65%.

Q: And the Activity [3]?
A: Its Activity is 96%.

Q: `O=C(Nc1cc(Br)c(O)c(Br)c1)c1cccc(F)c1` was tested. Which Activity [1] did it give?
A: Its Activity is 13%.

Q: What about the Activity [2] of the same molecule?
A: Its Activity is 18%.

Q: What about the Activity [3] of the same molecule?
A: Its Activity is 54%.

Q: With `Nc1cccc(C(=O)Nc2cc(Br)c(O)c(Br)c2)c1` as the molecule, how does the Activity [1] read?
A: Its Activity is 25%.

Q: What about the Activity [2] of the same molecule?
A: The Activity was 35%.

Q: What about the Activity [3] of the same molecule?
A: Its Activity is 24%.

Q: Which results are given for `O=C(Nc1cc(Br)c(O)c(Br)c1)c1ccc(O)cc1`?
A: Activity [1]: 21%; Activity [2]: 32%; Activity [3]: 16%

Q: `O=C(O)c1cc(-c2ccc(F)cc2F)ccc1O` was tested. Which Activity [1] did it give?
A: Its Activity is 2%.

Q: And the Activity [2]?
A: Its Activity is 75%.

Q: And the Activity [3]?
A: The Activity was 86%.
